Assay results: BindingDB's records for doi:10.1021/jm950716i (Cortech, 1996)

Molecular target: T1, B2 bradykinin receptor (Rattus norvegicus, UniProt P25023)
T1 sequence (P25023 whole entry): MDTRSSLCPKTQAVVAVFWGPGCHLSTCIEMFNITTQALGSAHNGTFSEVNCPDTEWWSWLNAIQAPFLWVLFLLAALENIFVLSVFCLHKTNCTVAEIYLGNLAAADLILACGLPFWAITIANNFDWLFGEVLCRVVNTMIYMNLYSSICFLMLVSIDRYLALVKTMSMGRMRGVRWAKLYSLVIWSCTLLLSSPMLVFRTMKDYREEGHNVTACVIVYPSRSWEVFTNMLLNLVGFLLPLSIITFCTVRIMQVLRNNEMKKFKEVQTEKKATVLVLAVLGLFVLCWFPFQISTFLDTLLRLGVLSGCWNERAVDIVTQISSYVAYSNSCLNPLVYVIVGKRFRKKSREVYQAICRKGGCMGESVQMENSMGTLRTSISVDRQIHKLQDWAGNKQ
Experiment: In vitro Bradykinin receptor B2 antagonist activity by using rat uterus functional assay
Method in brief: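 Uterine horns from female Sprague-Dawley rats primed with stilbesterol (100 μg/kg) 18 h earlier. Tissue held at 1 g tension in De Jalon's solution, 31 °C, aerated. […] Potency by Arunlakshana-Schild analysis.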

Kd: 22.4 nM
Compound: N=C(N)NCCCCC(=O)N1CCC[C@@H]1C(=O)N1C[C@@H](O)C[C@@H]1C(=O)NCC(=O)N[C@@H](Cc1cccs1)C(=O)N[C@@H](CO)C(=O)N1Cc2ccccc2C[C@@H]1C(=O)N(CC(=O)N[C@@H](CCCNC(=N)N)C(=O)O)C1CCCCC1
